What is called IC50 is the concentration needed to halve the response being measured. As usually defined, the Ki is a measure of affinity in units of concentration, obtained from inhibition or displacement. Usually inhibition stands for the share of the control response that was lost under treatment.

Biological target in one assay: not listed separately
Put plainly: Displacement of [3H]gabapentin binding to voltage gated calcium channel alpha2delta from rat cerebral cortex by scintillation counting. Type of assay: tissue-based. The method, boiled down:
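Membranes were incubated 60 min at 22 °C with 10 nM [3H]gabapentin ± test compound in 10 mM Hepes/Tris pH 7.4. Nonspecific binding was taken with excess unlabelled gabapentin. Filter-bound radioactivity was counted by scintillation. Compounds were diluted from DMSO stocks, 100-fold into the well. Duplicates. IC50 came from a competition curve of specific binding; gabapentin was the reference in each run.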
Background: Displacement assays read how much labelled ligand stays bound in the presence of the test substance.
As for `CC(C)C[C@H](CN)CC(=O)NCCc1c[nH]c2ccc(O)cc12`, the IC50 is 13 µM and the Ki worked out at 11 µM.

The species named for another assay is Rattus norvegicus. In words: Inhibition of [3H]gabapentin binding to voltage gated calcium channel alpha2delta from rat cerebral cortex at 10 uM by scintillation counting. It counts as tissue-based. The method, boiled down: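 Single test concentration, in duplicate. Membranes were incubated 60 min at 22 °C with 10 nM [3H]gabapentin in 10 mM Hepes/Tris pH 7.4. Nonspecific binding was defined with excess unlabelled gabapentin, and filters were counted by scintillation. Compound came from DMSO stock with a final 100-fold dilution in the well. Result given as % inhibition of control specific binding.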
For the compound `CC(C)C[C@H](CN)CC(=O)N[C@H]1C(O)O[C@H](CO)[C@@H](O)[C@@H]1O` (some centres undefined), the inhibition stood at 18%.
In the case of `CC(C)C[C@H](CN)CC(=O)N[C@@H]1O[C@H](CO)[C@@H](O)[C@H](O)[C@H]1O`, the inhibition is 17%.
On the same count and under the same terms, with `CC(C)C[C@H](CN)CC(=O)N[C@H]1C(O)O[C@H](CO)[C@H](O)[C@@H]1O` (some centres undefined) the figure was 9%; with `CC(C)C[C@H](CN)CC(=O)O`, 92%.
Same read-out and setting: with `CC(C)C[C@H](CN)CC(=O)NCCc1c[nH]c2ccccc12` the figure was 18%; with `CC(C)C[C@H](CN)CC(=O)NCCc1c[nH]c2ccc(O)cc12`, 51%; with `CC(C)C[C@H](CN)CC(=O)N[C@@H]1C(O)O[C@H](CO)[C@@H](O)[C@@H]1O` (some centres undefined), 14%.

Source of the values: ChEMBL document CHEMBL1157029, “Synthesis, characterization and in vitro pharmacology of novel pregabalin derivatives” (Eur J Med Chem, 2010).
